Results from ChEMBL document CHEMBL3046721, “3-(Arylthiomethyl)isoxazole-4,5-dicarboxamides: chemoselective nucleophilic chemistry and insecticidal activity” (2009).
Activity calls are given as the source filed them.

Assays:
Aedes aegypti = assay: Insecticidal activity against larvae of Aedes aegypti assessed as mortality after 3 days by high-throughput screening assay; format: functional, organism-based
In short: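 One-day-old larvae placed in 96-well plates pre-treated with 6 μg/well, applied in 15 μl DMSO-acetone-water (1:1:8) and dried. Plates lidded, held at room temperature, mortality graded 3 days post-treatment. Six replicates per treatment.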

Spodoptera exigua [1] = assay: Insecticidal activity against larvae of Spodoptera exigua fed with artificial diet containing compound assessed as mortality after 6 days by high-throughput screening assay; format: functional; design: concentration or dose not given beside the values
In short: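 Artificial diet (100 μl/well, 96-well) pretreated with 12 μg compound in 30 μl DMSO-acetone-water (2:1:7), dried several hours, then seeded with eggs. Plates covered, kept in dark at 29°C, mortality recorded 6 days post-treatment. Six replicates per treatment.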

Helicoverpa zea = assay: Insecticidal activity against second-instar larval stage of Helicoverpa zea (corn earworm) fed with artificial diet containing compound assessed as mortality after 5 days by diet-based secondary assay; format: functional, organism-based
In short: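 Follow-up for primary-screen hits (>67% mortality): 128-well diet trays, 1 mL diet containing selected dosages, second-instar larvae. Wells covered with clear plastic, eight wells per treatment, percent mortality averaged over eight wells at 5 days. Approximate LC50 estimated by probit analysis.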

Spodoptera exigua [2] = assay: Insecticidal activity against second-instar larval stage of Spodoptera exigua fed with artificial diet containing compound assessed as mortality at 50 ug/cm2 after 5 days by diet-based secondary assay; format: functional; conditions: 120 h
In short: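 Second-instar larvae on 128-well trays with 1 mL diet dosed at 50 μg/cm2, eight wells per treatment under clear plastic. Percent mortality averaged over the eight wells, scored 5 days after assay start; tested only on primary-screen hits (>67% mortality).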

Row | SMILES | mortality (Aedes aegypti) | mortality (Spodoptera exigua [1]) | mortality (Helicoverpa zea) | mortality at 50 µg/cm2 (Spodoptera exigua [2])
1 | C=CCNC(=O)c1onc(CSc2cc(C)cc(C)c2)c1C(=O)NCC=C | inactive | 17% |  | 
2 | CCCNC(=O)c1onc(CSc2ccc(Cl)cc2)c1C(=O)NCCC | inactive | 50% |  | 
3 | CCCCNC(=O)c1onc(CSc2ccc(F)cc2)c1C(=O)NCCCC | inactive | 50% |  | 
4 | C=CCNC(=O)c1onc(CS(=O)(=O)c2ccccc2)c1C(=O)NCC=C | inactive | 100% | inactive | 0%
5 | C=CCNC(=O)c1onc(CSc2ccccc2)c1C(=O)NCC=C | inactive | 33% |  | 
6 | COc1cccc(SCc2noc(C(=O)NCCC(C)C)c2C(=O)NCCC(C)C)c1 | inactive |  |  | 
7 | CC(C)NC(=O)c1onc(CS(=O)(=O)c2ccccc2)c1C(=O)NC(C)C | inactive | 100% | inactive | 0%
8 | CCCCNC(=O)c1onc(CSc2ccccn2)c1C(=O)NCCCC | inactive |  |  | 
9 | CC(C)CCNC(=O)c1onc(CSc2ccncc2)c1C(=O)NCCC(C)C | inactive | 83% |  | 0%
10 | CCCNC(=O)c1onc(CSc2ccccc2)c1C(=O)NCCC | inactive | 50% |  | 
11 | CCCNC(=O)c1onc(CSc2cccc(OC)c2)c1C(=O)NCCC | inactive | 50% |  | 
12 | CC(C)NC(=O)c1onc(CS(=O)(=O)c2ccc(Cl)cc2)c1C(=O)NC(C)C | inactive | 97% | inactive | 0%
13 | O=C(NCc1ccccc1)c1onc(CSc2ccncc2)c1C(=O)NCc1ccccc1 | inactive |  |  | 
14 | CC(C)CCNC(=O)c1onc(CSc2ccccc2)c1C(=O)NCCC(C)C | inactive | 33% |  | 
15 | CC(C)CCNC(=O)c1onc(CSc2ccccn2)c1C(=O)NCCC(C)C | inactive |  |  | 
16 | CCCNC(=O)c1c(CS(=O)(=O)c2ccc(Cl)cc2)noc1C(=O)NCc1ccccc1 | inactive | 100% | inactive | 0%
17 | O=C(NCc1ccccc1)c1onc(CSc2ccc(F)cc2)c1C(=O)NCc1ccccc1 | inactive | 67% |  | 0%
18 | Cc1cc(C)cc(SCc2noc(C(=O)NC(C)C)c2C(=O)NC(C)C)c1 | inactive |  |  | 
19 | CC(C)NC(=O)c1onc(CSc2ccccc2)c1C(=O)NC(C)C | inactive | 67% |  | 0%
20 | CCCNC(=O)c1onc(CSc2ccncc2)c1C(=O)NCCC | inactive | 33% |  | 
21 | O=C(NCc1ccccc1)c1onc(CSc2ccc(Cl)cc2)c1C(=O)NCc1ccccc1 | inactive | 67% |  | 0%
22 | C=CCNC(=O)c1c(CSc2ccccc2)noc1C(=O)NCc1ccccc1 | inactive | 0% |  | 
23 | Cc1cc(C)cc(SCc2noc(C(=O)NCCC(C)C)c2C(=O)NCCC(C)C)c1 | inactive |  |  | 
24 | COCCNC(=O)c1c(CS(=O)(=O)c2ccccc2)noc1C(=O)NCc1ccccc1 | inactive | 100% | inactive | 
25 | C=CCNC(=O)c1onc(CSc2ccncc2)c1C(=O)NCC=C | inactive | 17% |  | 
26 | COCCNC(=O)c1onc(CSc2ccncc2)c1C(=O)NCCOC | inactive | 50% |  | 
27 | CC(C)CCNC(=O)c1c(CSc2ccccc2)noc1C(=O)NCc1ccccc1 | inactive | 67% |  | 0%

Row | SMILES | mortality (Aedes aegypti) | mortality (Spodoptera exigua [1]) | mortality (Helicoverpa zea) | mortality at 50 µg/cm2 (Spodoptera exigua [2])
28 | CCCNC(=O)c1onc(CSc2cc(C)cc(C)c2)c1C(=O)NCCC | inactive | 50% |  | 
29 | C=CCNC(=O)c1onc(CSc2ccc(F)cc2)c1C(=O)NCC=C | inactive | 67% |  | 0%
30 | COCCNC(=O)c1onc(CSc2cc(C)cc(C)c2)c1C(=O)NCCOC | inactive |  |  | 
31 | CCCCNC(=O)c1c(CS(=O)(=O)c2ccccc2)noc1C(=O)NCc1ccccc1 | inactive | 67% |  | 0%
32 | COCCNC(=O)c1onc(CSc2ccccn2)c1C(=O)NCCOC | inactive | 17% |  | 
33 | O=C(NCc1ccccc1)c1onc(CSc2ccccc2)c1C(=O)NCc1ccccc1 | inactive | 67% |  | 
34 | CC(C)CCNC(=O)c1c(CSc2ccc(Cl)cc2)noc1C(=O)NCc1ccccc1 | inactive | 67% |  | 0%
35 | COCCNC(=O)c1onc(CSc2ccc(F)cc2)c1C(=O)NCCOC | inactive | 67% |  | 0%
36 | CCCCNC(=O)c1onc(CSc2cccc(OC)c2)c1C(=O)NCCCC | inactive |  |  | 
37 | COCCNC(=O)c1onc(CSc2cccc(OC)c2)c1C(=O)NCCOC | inactive | 67% |  | 0%
38 | CC(C)NC(=O)c1onc(CSc2ccc(F)cc2)c1C(=O)NC(C)C | inactive | 50% |  | 
39 | COc1cccc(SCc2noc(C(=O)NCc3ccccc3)c2C(=O)NCc2ccccc2)c1 | inactive | 50% |  | 
40 | CC(C)NC(=O)c1c(CS(=O)(=O)c2ccc(Cl)cc2)noc1C(=O)NCc1ccccc1 | inactive |  |  | 
41 | COCCNC(=O)c1c(CSc2ccccc2)noc1C(=O)NCc1ccccc1 | inactive | 17% |  | 
42 | C=CCNC(=O)c1onc(CSc2cccc(OC)c2)c1C(=O)NCC=C | inactive | 67% |  | 0%
43 | CC(C)NC(=O)c1onc(CSc2ccccn2)c1C(=O)NC(C)C | inactive | 50% |  | 
44 | C=CCNC(=O)c1onc(CSc2ccccn2)c1C(=O)NCC=C | inactive | 17% |  | 
45 | CCCCNC(=O)c1onc(CSc2ccncc2)c1C(=O)NCCCC | inactive | 67% |  | 0%
46 | CCCNC(=O)c1onc(CSc2ccc(F)cc2)c1C(=O)NCCC | inactive | 33% |  | 
47 | COCCNC(=O)c1c(CSc2ccc(Cl)cc2)noc1C(=O)NCc1ccccc1 | inactive | 17% |  | 
48 | O=C(NCc1ccccc1)c1onc(CSc2ccccn2)c1C(=O)NCc1ccccc1 | inactive | 67% |  | 0%
49 | CCCCNC(=O)c1onc(CSc2ccccc2)c1C(=O)NCCCC | inactive |  |  | 
50 | CCCNC(=O)c1onc(CSc2ccccn2)c1C(=O)NCCC | inactive | 50% |  | 
51 | CCCCNC(=O)c1onc(CSc2cc(C)cc(C)c2)c1C(=O)NCCCC | inactive |  |  | 
52 | C=CCNC(=O)c1onc(CSc2ccc(Cl)cc2)c1C(=O)NCC=C | inactive | 17% |  | 
53 | CCCCNC(=O)c1onc(CSc2ccc(Cl)cc2)c1C(=O)NCCCC | inactive | 33% |  | 
